Hits are enriched below; roughly 2.1% of the tested compounds scored in any of these assays.
APJ antag: blocks the human apelin receptor APJ. inhibition, % at 20 µM. CHO-K1 APJ beta-arrestin complementation, luminescence. AID 2521. P35414. 330,000 tested, 0.32% active;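 active means inhibition above about 40% at 20 µM, limit read from the data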;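 further: cells challenged with 10 nM apelin-13 agonist together with compound; plate controls were apelin-13 plus DMSO wells for no effect and DMSO wells lacking apelin-13 for full effect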
Target sequence (P35414 whole entry, looked up): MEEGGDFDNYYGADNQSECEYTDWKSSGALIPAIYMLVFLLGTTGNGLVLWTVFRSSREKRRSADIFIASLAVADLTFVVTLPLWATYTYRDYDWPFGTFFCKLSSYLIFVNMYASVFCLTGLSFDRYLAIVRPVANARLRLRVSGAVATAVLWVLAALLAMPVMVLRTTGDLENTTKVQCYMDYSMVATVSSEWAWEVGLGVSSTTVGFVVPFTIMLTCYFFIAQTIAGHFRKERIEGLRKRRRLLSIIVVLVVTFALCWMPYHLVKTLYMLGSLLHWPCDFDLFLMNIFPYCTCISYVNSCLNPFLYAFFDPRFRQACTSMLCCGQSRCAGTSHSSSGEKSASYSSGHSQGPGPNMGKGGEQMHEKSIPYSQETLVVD
CCR6 antag: CCR6 (human) receptor antagonism. AID 493098. 340,000 tested, 0.49% active. inhibition, % at 20 µM. CHO-K1 CCR6 PathHunter beta-arrestin, luminescence, CCL20-stimulated;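 active means compounds whose inhibition of the agonist-driven luminescence signal at 20 µM reaches about 50%, limit read from the data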;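 further: cells stimulated with CCL20 at 14 nM final; plate controls were DMSO with CCL20 for no effect and DMSO without agonist for full effect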
EBI2 antag: blocks human EBI2 receptor beta-arrestin signaling | P32249 | EBI2 beta-arrestin recruitment, luminescence, 7a,25-OHC stimulated | inhibition, % at 5 µM | 360,000 tested, 0.81% active | AID 651636; in the data active means inhibition above about 38%;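 further: enzyme fragment complementation signal reports receptor beta-arrestin coupling in cells; 0% = agonist plus DMSO wells and 100% = wells without agonist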
CXCR6 inh: inhibitors of human CXCR6 receptor | O00574 | CHO-K1 PathHunter CXCR6 beta-arrestin, luminescence | inhibition, % at 20 µM | 360,000 tested, 0.36% active; in the data active means inhibition above about 34%, passing the limit was not always enough;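 further: antagonist mode with CXCL16 agonist at 10 nM final; 0% = 10 nM CXCL16 with DMSO and 100% = unstimulated wells without agonist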
APJ agonist: agonists of human APJ apelin receptor; P35414; CHO-K1 APJ PathHunter beta-arrestin, luminescence; 0% DMSO wells, 100% apelin; activation, % at 20 µM; 330,000 tested, 0.11% active;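 active means activation more than six SD over the plate average, tested at 20 µM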;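 further: 0% = DMSO alone and 100% = apelin-13 at 10 nM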
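Assay system: CHO-K1 cells stably expressing ProLink-tagged human APJ and arrestin–beta-gal acceptor. Compound dosing: 20 µM single point, 1% DMSO. Times: 16-18 h seeding, 90 min dark compound exposure, 60 min detection. Detection: beta-gal luminescence. Evaluation: APJ–arrestin association signal. Controls: negative DMSO alone, positive Apelin-13 at 10 nM.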
m5-HT2A agonist: mouse HTR2A agonism via beta-arrestin recruitment. P35363. CHO-K1 mHTR2A beta-arrestin complementation, luminescence; percent of 30 µM serotonin response. activation, % at 7.6 µM. 360,000 tested, 0.66% active. AID 624169;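 active means activation above a run cutoff, the mean activation of all tested compounds plus 3 SD, cut at about 14% in these data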;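 further: 0% = plate median of compound wells and 100% = 30 µM serotonin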
Numbers without * were called inactive; / = not tested or not shown.

SMILES	APJ antag	CCR6 antag	EBI2 antag	CXCR6 inh	APJ agonist	m5-HT2A agonist
CS(=O)(=O)c1ccc(S(=O)CC(=O)OCc2ccccc2)c([N+](=O)[O-])c1 (stereo unspecified)	/	/	41*	52*	/	-6
COc1ccc(C=O)cc1OS(=O)(=O)c1ccccc1[N+](=O)[O-]	-17	-10	5	-1	1	0
O=C(OCn1ncc(Br)c(Br)c1=O)c1ccccc1Cl	28	43	47*	49*	0	-8
CN(C)c1ccc(/C=C/C=C2/SC(=S)N(c3ccccc3)C2=O)cc1	39	45	9	52*	-6	-5
CCN(CC)c1ccc(/C=N/N(c2ccccc2)c2ccccc2)c(O)c1	-26	-13	32	-12	6	-4
CN1C(=CC=C2C=C(I)C(=O)C(I)=C2)C(C)(C)c2ccccc21	/	73*	16	45*	/	3
CN(C)CCn1c2c(c(SCC(=O)NCc3ccccc3)nc1=O)CCCC2	-5	9	-5	-3	-1	0
O=[N+]([O-])c1cc(Cl)ccc1NCCNc1ncc(C(F)(F)F)cc1Cl	10	21	19	0	-3	-2
COc1cccc(NC(=O)N2CCN(c3cccc(C)c3C)CC2)c1	-12	12	78*	5	0	-5
C/C(=N/Nc1ccc(C(=O)c2c(C)cc3ccccn23)cc1[N+](=O)[O-])c1ccc(O)cc1	/	47	19	37*	/	-1
Cn1cnc([N+](=O)[O-])c1S(=O)(=O)Oc1cccc2ccccc12	/	74*	20	49*	/	-2
CCCS(=O)(=O)c1ncc(Cl)c(C(=O)Nc2ccc(S(=O)(=O)Nc3ncccn3)cc2)n1	9	-5	-9	-5	-3	-1
CCOC(=O)c1c(SCCN2CCCC2)n(-c2ccccc2)c(=S)n(-c2ccccc2)c1=O	/	105*	26	88*	/	-1
CNc1nc(Cl)nc(NC(C)(C)C)n1	-3	-1	-7	2	0	3
CC(=O)Nc1cccc(C(=O)/C=C/c2ccc(N(C)C)cc2)c1	-15	5	43*	-9	2	-2
CCN(C(=O)Cn1nc(C(=O)O)c2ccccc2c1=O)C1CCCCC1	9	6	-1	6	-4	3
Cc1[nH]n(-c2ccccc2)c(=O)c1/C=N/N1C(=O)c2ccc3c4c(ccc(c24)C1=O)CC3	-12	/	2	38*	3	1
COc1cc(/C=C2\CC/C(=C\c3cc(OC)c(OC)c(OC)c3)C2=O)cc(OC)c1OC	17	2	33	4	-3	2
COc1ccc(/C=N\NC(=O)c2cc(O)c(O)c(O)c2)cc1COc1ccc(C(=O)OCC(C)C)cc1	12	55*	4	9	5	-1
O=C(CCOc1ccccc1)OCC(=O)c1cc2ccccc2o1	36	85*	-8	29	-10	5
C=CCSc1nc2ccccc2n1C(=O)/C=C/c1ccc(OC)c(OC)c1	/	22	46*	20	/	-2
CCn1c(C)cc(/C=C2\SC(=O)N(CC(=O)Nc3ccc(C)c(C)c3)C2=O)c1C	6	18	0	6	-7	-4
CC(=O)OCCCNc1cc(Sc2ccc(Cl)cc2)c2nonc2c1[N+](=O)[O-]	/	104*	68*	92*	/	2
CCS(=O)(=O)c1ncc(Cl)c(C(=O)Nc2ccccc2OC)n1	18	37	79*	26	-5	12
CCc1ccc(C(=O)Cn2ncc(Cl)c(Cl)c2=O)cc1	5	1	23	10	2	-1
SMILES	APJ antag	CCR6 antag	EBI2 antag	CXCR6 inh	APJ agonist	m5-HT2A agonist
O=C(O)c1cc(-c2ccc(/C=N/Nc3ccc([N+](=O)[O-])cn3)o2)ccc1Cl	/	51*	4	24	/	-1
CN1/C(=C/C=C/c2n(C)c3cc([N+](=O)[O-])c([N+](=O)[O-])cc3[n+]2C)C(C)(C)c2ccccc21	/	/	4	48*	/	-16
O=C(/C=C/c1cccc(Cl)c1)c1nc2ccccc2[nH]1	8	32	56*	9	0	-7
O=C(CCC1CCCC1)N1CCN(C(=O)COc2ccccc2)CC1	-23	-19	28	8	-1	5
Cc1ccc(C(=O)COC(=O)C(C)N2C(=O)C3C4CCC(C4)C3C2=O)cc1C (stereo unspecified)	-6	12	-1	-1	-1	-3
Cc1cc(NCCCO)n2nc(-c3cccs3)cc2n1	-6	-4	9	7	-4	-4

Source: PubChem (several laboratories)
